Assay results taken from ChEMBL document CHEMBL4368906 (J Med Chem, 2019).
Bridge positions count the residues as written; N and C are the ends. Square brackets hold non-standard residues; d marks the D form. Peptide text beside a SMILES is read from it. NMeW = CN[C@@H](Cc1c[nH]c2ccccc12)C(=O)O; NMeY = CN[C@@H](Cc1ccc(O)cc1)C(=O)O; NMeF = CN[C@@H](Cc1ccccc1)C(=O)O; NMeK = CN[C@@H](CCCCN)C(=O)O; NMeC = CN[C@@H](CS)C(=O)O

Tests used:
[1] = molecular target: T1, Urotensin-2 receptor (Rattus norvegicus) (UniProt P49684); experiment: Agonist activity at urotensin 2 receptor in Sprague-Dawley rat thoracic aortic ring assessed as induction of contraction relative to urotensin-2
T1 sequence (whole entry): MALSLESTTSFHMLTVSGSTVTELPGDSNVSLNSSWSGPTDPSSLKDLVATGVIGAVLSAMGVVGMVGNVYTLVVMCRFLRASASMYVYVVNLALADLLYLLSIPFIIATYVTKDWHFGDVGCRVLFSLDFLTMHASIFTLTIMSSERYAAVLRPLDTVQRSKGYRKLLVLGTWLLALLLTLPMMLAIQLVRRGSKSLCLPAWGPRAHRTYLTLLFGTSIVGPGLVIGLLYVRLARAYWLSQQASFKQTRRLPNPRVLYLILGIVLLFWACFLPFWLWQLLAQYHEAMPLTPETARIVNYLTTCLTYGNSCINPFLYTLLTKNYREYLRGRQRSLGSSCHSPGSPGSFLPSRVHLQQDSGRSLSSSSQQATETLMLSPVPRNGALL
Summary of the method: (§1)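 Male Sprague-Dawley rats, 250-300 g. Aortic rings were held in a 5-mL organ bath of oxygenated Krebs-Henseleit buffer. Each vessel was first challenged with KCl, 40 mM final in the bath. Peptides were added cumulatively from 10−11 to 10−5 M. Each contraction was taken as a percentage of the KCl response, divided by the response to hU-II (10−7 M).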

Urotensin-2 receptor [2] = molecular target: T2, Urotensin-2 receptor (Homo sapiens, UniProt Q9UKP6); experiment: Agonist activity at urotensin 2 receptor (unknown origin) expressed in HEK293 cells co-expressing Gq-polycistronic BRET biosensor assessed as induction of Gq activation measured for 5 mins by luminescence detection based BRET assay; type: cell-based
T2 sequence (Q9UKP6 whole entry): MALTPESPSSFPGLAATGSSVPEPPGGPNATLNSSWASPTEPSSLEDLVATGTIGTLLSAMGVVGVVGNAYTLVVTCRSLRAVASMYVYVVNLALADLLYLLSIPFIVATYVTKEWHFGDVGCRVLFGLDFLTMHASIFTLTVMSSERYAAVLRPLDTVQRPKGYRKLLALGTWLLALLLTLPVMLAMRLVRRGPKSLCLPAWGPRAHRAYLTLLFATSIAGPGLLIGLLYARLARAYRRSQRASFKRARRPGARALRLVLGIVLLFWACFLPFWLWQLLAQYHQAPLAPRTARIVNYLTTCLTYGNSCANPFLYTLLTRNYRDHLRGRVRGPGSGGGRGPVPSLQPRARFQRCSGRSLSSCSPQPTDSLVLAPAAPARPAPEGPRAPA

Urotensin-2 receptor [3] = molecular target: T3, Urotensin-2 receptor (Rattus norvegicus, UniProt P49684); experiment: Agonist activity at urotensin 2 receptor in Sprague-Dawley rat thoracic aortic ring assessed as induction of contraction relative to KCl-induced contraction; summary of the method: as §1
T3 sequence (P49684 whole entry): T1 sequence (whole entry)

Urotensin-2 receptor [4] = molecular target: T2, Urotensin-2 receptor; experiment: Displacement of [125I]-URP or human [125I[-urotensin-2 from human urotensin 2 receptor expressed in HEK293 or CHOK1 cells after 2 hrs by gamma-counting assay; type: cell-based
[5] = molecular target: T1, Urotensin-2 receptor (Rattus norvegicus); experiment: Agonist activity at urotensin 2 receptor in Sprague-Dawley rat thoracic aortic ring assessed as induction of contraction at 10 uM relative to KCl-induced contraction; summary of the method: as §1

Emax [1] [%]	EC50 (Urotensin-2 receptor [2]) [nM]	EC50 (Urotensin-2 receptor [3]) [nM]	Ki (Urotensin-2 receptor [4]) [nM]	Activity [5] [%]	SMILES
97	5.62	5.75	20.4		CC(C)[C@H](NC(=O)[C@@H]1CSSC[C@H](NC(=O)[C@H](CC(=O)O)NC(=O)[C@@H]2CCCN2C(=O)[C@@H](NC(=O)[C@@H](N)CCC(=O)O)[C@@H](C)O)C(=O)N[C@@H](Cc2ccccc2)C(=O)N(C)[C@@H](Cc2c[nH]c3ccccc23)C(=O)N[C@@H](CCCCN)C(=O)N[C@@H](Cc2ccc(O)cc2)C(=O)N1)C(=O)O
95	4.68	5.25	3.55		CC(C)[C@H](NC(=O)[C@@H]1CSSC[C@H](NC(=O)[C@@H](N)CC(=O)O)C(=O)N[C@@H](Cc2ccccc2)C(=O)N[C@@H](Cc2c[nH]c3ccccc23)C(=O)N[C@@H](CCCCN)C(=O)N[C@@H](Cc2ccc(O)cc2)C(=O)N1C)C(=O)O (H-DCFWKY[NMeC]V-OH; disulfide 2-7)
112		9.77	49		CC(C)[C@H](NC(=O)[C@@H]1CSSC[C@H](N(C)C(=O)[C@H](CC(=O)O)NC(=O)[C@@H]2CCCN2C(=O)[C@@H](NC(=O)[C@@H](N)CCC(=O)O)[C@@H](C)O)C(=O)N[C@@H](Cc2ccccc2)C(=O)N[C@@H](Cc2c[nH]c3ccccc23)C(=O)N[C@@H](CCCCN)C(=O)N[C@@H](Cc2ccc(O)cc2)C(=O)N1)C(=O)O
	1.86	5.25	4.57		CC(C)[C@H](NC(=O)[C@@H]1CSSC[C@H](NC(=O)[C@@H](N)CC(=O)O)C(=O)N[C@@H](Cc2ccccc2)C(=O)N[C@@H](Cc2c[nH]c3ccccc23)C(=O)N[C@@H](CCCCN)C(=O)N[C@@H](Cc2ccc(O)cc2)C(=O)N1)C(=O)O (H-DCFWKYCV-OH; disulfide 2-7)
110		4.9	1.74		CC(C)[C@H](NC(=O)[C@@H]1CSSC[C@H](N(C)C(=O)[C@H](C)N)C(=O)N[C@@H](Cc2ccccc2)C(=O)N[C@@H](Cc2c[nH]c3ccccc23)C(=O)N[C@@H](CCCCN)C(=O)N[C@@H](Cc2ccc(O)cc2)C(=O)N1)C(=O)O
			> 10000	42	CC(C)[C@H](NC(=O)[C@@H]1CSSC[C@H](NC(=O)[C@@H](N)CC(=O)O)C(=O)N[C@@H](Cc2ccccc2)C(=O)N[C@@H](Cc2c[nH]c3ccccc23)C(=O)N(C)[C@@H](CCCCN)C(=O)N[C@@H](Cc2ccc(O)cc2)C(=O)N1)C(=O)O (H-DCFW[NMeK]YCV-OH; disulfide 2-7)
98	18.6	537	229		CC(C)[C@H](NC(=O)[C@@H]1CSSC[C@H](NC(=O)[C@@H](N)CC(=O)O)C(=O)N(C)[C@@H](Cc2ccccc2)C(=O)N[C@@H](Cc2c[nH]c3ccccc23)C(=O)N[C@@H](CCCCN)C(=O)N[C@@H](Cc2ccc(O)cc2)C(=O)N1)C(=O)O (H-DC[NMeF]WKYCV-OH; disulfide 2-7)
35	13.8	83.2	2.19		CC(C)[C@H](NC(=O)[C@@H]1CSSC[C@H](NC(=O)[C@H](C)N)C(=O)N[C@@H](Cc2ccccc2)C(=O)N(C)[C@@H](Cc2c[nH]c3ccccc23)C(=O)N[C@@H](CCCCN)C(=O)N[C@@H](Cc2ccc(O)cc2)C(=O)N1)C(=O)O
96	22.4	200	813		CC(C)[C@H](NC(=O)[C@@H]1CSSC[C@H](NC(=O)[C@H](CC(=O)O)NC(=O)[C@@H]2CCCN2C(=O)[C@@H](NC(=O)[C@@H](N)CCC(=O)O)[C@@H](C)O)C(=O)N(C)[C@@H](Cc2ccccc2)C(=O)N[C@@H](Cc2c[nH]c3ccccc23)C(=O)N[C@@H](CCCCN)C(=O)N[C@@H](Cc2ccc(O)cc2)C(=O)N1)C(=O)O
			> 10000	44	CC(C)[C@H](NC(=O)[C@@H]1CSSC[C@H](NC(=O)[C@@H](N)CC(=O)O)C(=O)N[C@@H](Cc2ccccc2)C(=O)N[C@@H](Cc2c[nH]c3ccccc23)C(=O)N[C@@H](CCCCN)C(=O)N(C)[C@@H](Cc2ccc(O)cc2)C(=O)N1)C(=O)O (H-DCFWK[NMeY]CV-OH; disulfide 2-7)
105	2.69	24.5	22.9		CC(C)[C@H](NC(=O)[C@@H]1CSSC[C@H](NC(=O)[C@H](CC(=O)O)NC(=O)[C@@H]2CCCN2C(=O)[C@@H](NC(=O)[C@@H](N)CCC(=O)O)[C@@H](C)O)C(=O)N[C@@H](Cc2ccccc2)C(=O)N[C@@H](Cc2c[nH]c3ccccc23)C(=O)N[C@@H](CCCCN)C(=O)N[C@@H](Cc2ccc(O)cc2)C(=O)N1C)C(=O)O
	105		245	51	CC(C)[C@H](NC(=O)[C@@H]1CSSC[C@H](NC(=O)[C@H](C)N)C(=O)N(C)[C@@H](Cc2ccccc2)C(=O)N[C@@H](Cc2c[nH]c3ccccc23)C(=O)N[C@@H](CCCCN)C(=O)N[C@@H](Cc2ccc(O)cc2)C(=O)N1)C(=O)O
44	5.25	9.55	3.55		CC(C)[C@H](NC(=O)[C@@H]1CSSC[C@H](NC(=O)[C@H](C)N)C(=O)N[C@@H](Cc2ccccc2)C(=O)N[C@@H](Cc2c[nH]c3ccccc23)C(=O)N[C@@H](CCCCN)C(=O)N[C@@H](Cc2ccc(O)cc2)C(=O)N1C)C(=O)O
105	3.63	3.39	1.74		CC(C)[C@H](NC(=O)[C@@H]1CSSC[C@H](NC(=O)[C@@H](N)CC(=O)O)C(=O)N[C@@H](Cc2ccccc2)C(=O)N(C)[C@@H](Cc2c[nH]c3ccccc23)C(=O)N[C@@H](CCCCN)C(=O)N[C@@H](Cc2ccc(O)cc2)C(=O)N1)C(=O)O (H-DCF[NMeW]KYCV-OH; disulfide 2-7)
			1510	22	CC(C)[C@H](NC(=O)[C@@H]1CSSC[C@H](NC(=O)[C@H](C)N)C(=O)N[C@@H](Cc2ccccc2)C(=O)N[C@@H](Cc2c[nH]c3ccccc23)C(=O)N(C)[C@@H](CCCCN)C(=O)N[C@@H](Cc2ccc(O)cc2)C(=O)N1)C(=O)O
			5370	16	CC(C)[C@H](NC(=O)[C@@H]1CSSC[C@H](NC(=O)[C@H](C)N)C(=O)N[C@@H](Cc2ccccc2)C(=O)N[C@@H](Cc2c[nH]c3ccccc23)C(=O)N[C@@H](CCCCN)C(=O)N(C)[C@@H](Cc2ccc(O)cc2)C(=O)N1)C(=O)O
116	2.69	7.76	6.31		CC(C)[C@H](NC(=O)[C@@H]1CSSC[C@H](NC(=O)[C@H](C)N)C(=O)N[C@@H](Cc2ccccc2)C(=O)N[C@@H](Cc2c[nH]c3ccccc23)C(=O)N[C@@H](CCCCN)C(=O)N[C@@H](Cc2ccc(O)cc2)C(=O)N1)C(=O)O
			2090	72	CC(C)[C@H](NC(=O)[C@@H]1CSSC[C@H](NC(=O)[C@H](CC(=O)O)NC(=O)[C@@H]2CCCN2C(=O)[C@@H](NC(=O)[C@@H](N)CCC(=O)O)[C@@H](C)O)C(=O)N[C@@H](Cc2ccccc2)C(=O)N[C@@H](Cc2c[nH]c3ccccc23)C(=O)N(C)[C@@H](CCCCN)C(=O)N[C@@H](Cc2ccc(O)cc2)C(=O)N1)C(=O)O
			2140	71	CC(C)[C@H](NC(=O)[C@@H]1CSSC[C@H](NC(=O)[C@H](CC(=O)O)NC(=O)[C@@H]2CCCN2C(=O)[C@@H](NC(=O)[C@@H](N)CCC(=O)O)[C@@H](C)O)C(=O)N[C@@H](Cc2ccccc2)C(=O)N[C@@H](Cc2c[nH]c3ccccc23)C(=O)N[C@@H](CCCCN)C(=O)N(C)[C@@H](Cc2ccc(O)cc2)C(=O)N1)C(=O)O
101		4.47	2.95		CC(C)[C@H](NC(=O)[C@@H]1CSSC[C@H](N(C)C(=O)[C@@H](N)CC(=O)O)C(=O)N[C@@H](Cc2ccccc2)C(=O)N[C@@H](Cc2c[nH]c3ccccc23)C(=O)N[C@@H](CCCCN)C(=O)N[C@@H](Cc2ccc(O)cc2)C(=O)N1)C(=O)O (H-D[NMeC]FWKYCV-OH; disulfide 2-7)

SMILES	Emax [1] [%]	EC50 (Urotensin-2 receptor [2]) [nM]	EC50 (Urotensin-2 receptor [3]) [nM]	Ki (Urotensin-2 receptor [4]) [nM]	Activity [5] [%]
CC(C)[C@H](NC(=O)[C@@H]1CSSC[C@H](NC(=O)[C@H](CC(=O)O)NC(=O)[C@@H]2CCCN2C(=O)[C@@H](NC(=O)[C@@H](N)CCC(=O)O)[C@@H](C)O)C(=O)N[C@@H](Cc2ccccc2)C(=O)N[C@@H](Cc2c[nH]c3ccccc23)C(=O)N[C@@H](CCCCN)C(=O)N[C@@H](Cc2ccc(O)cc2)C(=O)N1)C(=O)O [UROTENSIN-II]			3.02		
